Measured values as given in publication PMC3234294 (Analytical chemistry, 2011).

Legend:
[1] = QCM binding of antibodies to bare Au sensor surface; conditions: 1 μl of 1 μg/μl MAb spiked into 1 ml PBS
[2] = QCM binding of antibodies to MUA sensor surface; conditions: 1 μl of 1 μg/μl MAb spiked into 1 ml PBS
How it was run: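 Au QCM electrodes, bare or modified by overnight SAM formation at 4 °C (MUA or peptide monolayers), rinsed with water and placed in 1 ml PBS. Therapeutic monoclonal antibodies (1 μg/μl stock) were spiked sequentially, 1 μl each, into the cuvette. Frequency change was recorded against time with a network/impedance analyzer.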

[3] = system: Herceptin; test: QCM binding of immobilized HER2 mimotope-derived peptides to Herceptin; design: species or system humanized
[4] = system: Avastin; test: QCM nonspecific binding of immobilized peptides to Avastin
How it was run: (§1)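 A CH-19 peptide monolayer was self-assembled on an Au QCM electrode overnight at 4 °C, rinsed, and held in PBS. The non-target therapeutic antibodies were spiked in sequentially into the same cuvette, each as 1 μl into 999 μl PBS (final 1 μg/ml). Label-free frequency shift (ΔF) was followed in real time with a network/impedance analyzer.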

[5] = system: Rituxan; test: QCM nonspecific binding of immobilized peptides to Rituxan
How it was run: as §1

[6] = system: Cetuximab; test: QCM nonspecific binding of immobilized CH-19 to Cetuximab; conditions: CH-19 modified Au QCM electrode, PBS, final 1 μg/ml
How it was run: as §1

[7] = system: Herceptin; test: CH-19 piezoimmunosensor analytical performance for Herceptin detection; design: species or system humanized
[8] = CV of CH-19 modified Au electrode before and after Herceptin; format: physicochemical; conditions: upon surface deposition of CH-19 and Herceptin; 0.1 M NaClO4, 50 mV/s
[9] = EIS of CH-19 modified Au electrode before and after Herceptin; format: physicochemical; conditions: bare Au to CH-19 to binding with Herceptin; 0.01 Hz-100 kHz, 5 mV
[10] = system: Herceptin; conditions: previously reported; ref 16 (Jiang et al.); cited from earlier work
[11] = QCM, CV and EIS summarized, all four peptide designs
[12] = CH-19 modified Au QCM electrode, PBS, final 1 μg/ml

## Avastin: therapeutic MAb, control drug
[1]
  Binding to bare Au sensor surface, in words: negligible
[2]
  Binding to MUA sensor surface, in words: appreciable

## CGSGSGSQLGPYELWELSH [CH-19]
[3]; CH-19 modified gold QCM electrode (Figure S3)
  Ka (affinity for Herceptin): 7.96e+08 M⁻¹
[3]; Herceptin lowered 10 fold to 0.1 μg/ml, H2O, PBS or HBS-EP
  Buffering effects on Herceptin/CH-19 interaction: similar
[3]; [11]
  Overall binding capacity with Herceptin among peptide designs: highest binding capacity with Herceptin
[3]; estimated by Sauerbrey's equation, ΔF of 1 Hz about 1 ng, PBS, 1 μg/ml Herceptin
  Herceptin bound to the CH-19 modified gold QCM electrode (mass): ~ 225 ng
[3]; simple buffer (1 ml HBS-EP), 1 μl Herceptin stock 1 μg/μl, no serum
  frequency change (ΔF) with free Herceptin: ~ 275 Hz
[4]; [12]
  frequency shift (ΔF) with Avastin: ~ 0 Hz
[4]; [11]
  Nonspecific binding activity with Avastin among peptide designs: lowest nonspecific binding activity
[5]; [12]
  frequency shift (ΔF) with Rituxan: ~ 0 Hz
[5]; [11]
  Nonspecific binding activity with Rituxan among peptide designs: lowest nonspecific binding activity
[6]
  frequency shift (ΔF) with Cetuximab: ~ 0 Hz
[7]; PBS buffer
  sensitivity: 0.52 Hz · ml/ng
[7]; PBS buffer, frequency change vs time
  time to detection of Herceptin, in words: within minutes
[7]; PBS buffer, S/N = 3, N ~ 1.85 Hz
  detection limit: 10.70 ng/mL
[7]; in simple buffers and in human serum samples (Table S3)
  detection limit: 0.038 nM
[7]; piezoimmunosensor assay, standard curve in HBS-EP buffer
  detection limit: 0.038 nM
[8]
  redox peaks of Fe(CN)6 probe: gradually disappeared
[9]
  Nyquist plots (electron transfer resistance): enlarged step-by-step

## GPYELWELSH
[10]
  specific binding activities to Herceptin, in words: exhibited specific binding activities to Herceptin

## QLGPYELWELSH
[10]
  specific binding activities to Herceptin, in words: exhibited specific binding activities to Herceptin

## Rituxan: therapeutic MAb, control drug
[1]
  Binding to bare Au sensor surface, in words: negligible
[2]
  Binding to MUA sensor surface, in words: appreciable
